# Measured values as given in ChEMBL document CHEMBL1671716, “Antimicrobial susceptibility patterns for recent clinical isolates of anaerobic bacteria in South Korea” (2010).
# Columns and labels:
# [1] = test system: Hoylesella oralis; experiment: Antimicrobial activity against Prevotella oralis assessed as percent resistant isolates after 48 hrs by agar dilution method; assay type: functional
# Procedure, shortened: (§1)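 CLSI agar dilution on recent Korean clinical anaerobe isolates. Inoculum 10^5 CFU per spot by replicator. Plates incubated in an anaerobic chamber at 37°C for 48 h. For piperacillin plus tazobactam, tazobactam was held constant at 4 μg/ml. Resistance and susceptibility rates derived from MICs.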
# [2] = test system: Bacteroides thetaiotaomicron; experiment: Antimicrobial activity against Bacteroides thetaiotaomicron after 48 hrs by agar dilution method; assay type: functional
# Procedure, shortened: (§2)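 MICs on clinical anaerobe isolates by the CLSI agar dilution method. Inoculum of 10^5 CFU applied with a Steers replicator. Plates incubated 48 h at 37°C in an anaerobic chamber.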
# [3] = test system: Finegoldia magna; experiment: Antimicrobial activity against Finegoldia magna after 48 hrs by agar dilution method; assay type: functional
# Procedure, shortened: (§3)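 CLSI agar dilution (M11-A7); inoculum 10^5 CFU applied by replicator; plates incubated anaerobically 48 h at 37°C. For piperacillin-tazobactam, tazobactam held constant at 4 μg/ml.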
# [4] = test system: Eggerthella lenta; experiment: Antimicrobial activity against Eubacterium lentum assessed as percent resistant isolates after 48 hrs by agar dilution method; assay type: functional; procedure, shortened: as §1
# [5] = test system: Bifidobacterium sp.; experiment: Antimicrobial activity against Bifidobacterium sp. assessed as percent resistant isolates after 48 hrs by agar dilution method; assay type: functional; procedure, shortened: as §1
# [6] = test system: Porphyromonas asaccharolytica; experiment: Antimicrobial activity against Porphyromonas asaccharolytica after 48 hrs by agar dilution method; assay type: functional; procedure, shortened: as §3
# [7] = test system: Schaalia meyeri; experiment: Antimicrobial activity against Actinomyces meyeri assessed as percent resistant isolates after 48 hrs by agar dilution method; assay type: functional; procedure, shortened: as §1
# [8] = test system: Bacteroides thetaiotaomicron; experiment: Antimicrobial activity against Bacteroides thetaiotaomicron assessed as percent susceptible isolates after 48 hrs by agar dilution method; assay type: functional
# [9] = test system: Bacteroides ovatus; experiment: Antimicrobial activity against Bacteroides ovatus after 48 hrs by agar dilution method; assay type: functional; procedure, shortened: as §2
# [10] = test system: Hoylesella oralis; experiment: Antimicrobial activity against Prevotella oralis assessed as percent susceptible isolates after 48 hrs by agar dilution method; assay type: functional
# Procedure, shortened: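 CLSI agar dilution MIC testing of clinical isolates. 10^5 CFU spotted by replicator, plates incubated 48 h at 37°C in an anaerobic chamber. Susceptibility rates derived from the MICs.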
# [11] = test system: Eubacterium sp.; experiment: Antimicrobial activity against Eubacterium sp. assessed as percent resistant isolates after 48 hrs by agar dilution method; assay type: functional; procedure, shortened: as §1
# [12] = test system: Phocaeicola vulgatus; experiment: Antimicrobial activity against Bacteroides vulgatus assessed as percent susceptible isolates after 48 hrs by agar dilution method; assay type: functional
# [13] = test system: Bacteroides caccae; experiment: Antimicrobial activity against Bacteroides caccae assessed as percent susceptible isolates after 48 hrs by agar dilution method; assay type: functional
# [14] = test system: Prevotella bivia; experiment: Antimicrobial activity against Prevotella bivia after 48 hrs by agar dilution method; assay type: functional; procedure, shortened: as §3
# [15] = test system: Bacteroides ovatus; experiment: Antimicrobial activity against Bacteroides ovatus assessed as percent resistant isolates after 48 hrs by agar dilution method; assay type: functional; procedure, shortened: as §1
# [16] = test system: Parvimonas micra; experiment: Antimicrobial activity against Peptostreptococcus micros after 48 hrs by agar dilution method; assay type: functional; procedure, shortened: as §3
# [17] = test system: Clostridioides difficile; experiment: Antimicrobial activity against Clostridium difficile after 48 hrs by agar dilution method; assay type: functional
# [18] = test system: Actinomyces naeslundii; experiment: Antimicrobial activity against Actinomyces naeslundii after 48 hrs by agar dilution method; assay type: functional; procedure, shortened: as §2
# [19] = test system: Schaalia odontolytica; experiment: Antimicrobial activity against Actinomyces odontolyticus assessed as percent susceptible isolates after 48 hrs by agar dilution method; assay type: functional
# [20] = test system: Bacteroides caccae; experiment: Antimicrobial activity against Bacteroides caccae assessed as percent resistant isolates after 48 hrs by agar dilution method; assay type: functional; procedure, shortened: as §1
# [21] = test system: Bifidobacterium adolescentis; experiment: Antimicrobial activity against Bifidobacterium adolescentis after 48 hrs by agar dilution method; assay type: functional; procedure, shortened: as §2
# [22] = test system: Finegoldia magna; experiment: Antimicrobial activity against Finegoldia magna assessed as percent susceptible isolates after 48 hrs by agar dilution method; assay type: functional; procedure, shortened: as §3
# [23] = test system: Prevotella buccae; experiment: Antimicrobial activity against Prevotella buccae assessed as percent resistant isolates after 48 hrs by agar dilution method; assay type: functional, Segatella buccae; procedure, shortened: as §1
# [24] = test system: Parabacteroides distasonis; experiment: Antimicrobial activity against Bacteroides distasonis assessed as percent resistant isolates after 48 hrs by agar dilution method; assay type: functional; procedure, shortened: as §1
# [25] = test system: Peptostreptococcus anaerobius; experiment: Antimicrobial activity against Peptostreptococcus anaerobius assessed as percent susceptible isolates after 48 hrs by agar dilution method; assay type: functional; procedure, shortened: as §1
# [26] = test system: Fusobacterium nucleatum; experiment: Antimicrobial activity against Fusobacterium nucleatum after 48 hrs by agar dilution method; assay type: functional; procedure, shortened: as §3
# [27] = test system: Anaerococcus prevotii; experiment: Antimicrobial activity against Anaerococcus prevotii after 48 hrs by agar dilution method; assay type: functional; procedure, shortened: as §2
# [28] = test system: Bifidobacterium sp.; experiment: Antimicrobial activity against Bifidobacterium sp. assessed as percent susceptible isolates after 48 hrs by agar dilution method; assay type: functional; procedure, shortened: as §3
# [29] = test system: Eggerthella lenta; experiment: Antimicrobial activity against Eubacterium lentum assessed as percent susceptible isolates after 48 hrs by agar dilution method; assay type: functional; procedure, shortened: as §3
# [30] = test system: Parabacteroides distasonis; experiment: Antimicrobial activity against Bacteroides distasonis assessed as percent susceptible isolates after 48 hrs by agar dilution method; assay type: functional
# [31] = test system: Clostridioides difficile; experiment: Antimicrobial activity against Clostridium difficile assessed as percent susceptible isolates after 48 hrs by agar dilution method; assay type: functional
# [32] = test system: Prevotella buccae; experiment: Antimicrobial activity against Prevotella buccae assessed as percent susceptible isolates after 48 hrs by agar dilution method; assay type: functional, Segatella buccae; procedure, shortened: as §3
# [33] = test system: Prevotella intermedia; experiment: Antimicrobial activity against Prevotella intermedia assessed as percent resistant isolates after 48 hrs by agar dilution method; assay type: functional; procedure, shortened: as §1
# [34] = test system: Eubacterium sp.; experiment: Antimicrobial activity against Eubacterium sp. assessed as percent susceptible isolates after 48 hrs by agar dilution method; assay type: functional; procedure, shortened: as §3
# [35] = test system: Peptostreptococcus anaerobius; experiment: Antimicrobial activity against Peptostreptococcus anaerobius after 48 hrs by agar dilution method; assay type: functional; procedure, shortened: as §3
# [36] = test system: Bifidobacterium adolescentis; experiment: Antimicrobial activity against Bifidobacterium adolescentis assessed as percent susceptible isolates after 48 hrs by agar dilution method; assay type: functional
# [37] = test system: Schaalia odontolytica; experiment: Antimicrobial activity against Actinomyces odontolyticus assessed as percent resistant isolates after 48 hrs by agar dilution method; assay type: functional; procedure, shortened: as §1
# [38] = test system: Prevotella intermedia; experiment: Antimicrobial activity against Prevotella intermedia after 48 hrs by agar dilution method; assay type: functional; procedure, shortened: as §3
# [39] = test system: Clostridium perfringens; experiment: Antimicrobial activity against Clostridium perfringens after 48 hrs by agar dilution method; assay type: functional
# [40] = test system: Finegoldia magna; experiment: Antimicrobial activity against Finegoldia magna assessed as percent resistant isolates after 48 hrs by agar dilution method; assay type: functional; procedure, shortened: as §1
# [41] = test system: Bacteroides fragilis; experiment: Antimicrobial activity against Bacteroides fragilis assessed as percent susceptible isolates after 48 hrs by agar dilution method; assay type: functional
# [42] = test system: Prevotella bivia; experiment: Antimicrobial activity against Prevotella bivia assessed as percent resistant isolates after 48 hrs by agar dilution method; assay type: functional; procedure, shortened: as §1
# [43] = test system: Schaalia meyeri; experiment: Antimicrobial activity against Actinomyces meyeri assessed as percent susceptible isolates after 48 hrs by agar dilution method; assay type: functional
# [44] = test system: Bifidobacterium sp.; experiment: Antimicrobial activity against Bifidobacterium sp. after 48 hrs by agar dilution method; assay type: functional; procedure, shortened: as §2
# [45] = test system: Fusobacterium necrogenes; experiment: Antimicrobial activity against Fusobacterium necrogenes after 48 hrs by agar dilution method; assay type: functional; procedure, shortened: as §3
# [46] = test system: Actinomyces israelii; experiment: Antimicrobial activity against Actinomyces israelii assessed as percent resistant isolates after 48 hrs by agar dilution method; assay type: functional; procedure, shortened: as §1
# [47] = test system: Prevotella buccae; experiment: Antimicrobial activity against Prevotella buccae after 48 hrs by agar dilution method; assay type: functional; conditions: Segatella buccae; procedure, shortened: as §3
# [48] = test system: Phocaeicola vulgatus; experiment: Antimicrobial activity against Bacteroides vulgatus after 48 hrs by agar dilution method; assay type: functional; procedure, shortened: as §2
compound,measurement,setting,value
CO[C@@]1(NC(=O)C2SC(=C(C(N)=O)C(=O)O)S2)C(=O)N2C(C(=O)O)=C(CSc3nnnn3C)CS[C@@H]21 (some centres undefined) [CEFOTETAN],Activity,[1],17%
same,MIC50,[2],> 128 µg/mL
same,MIC90,[2],> 128 µg/mL
same,MIC50,[3],1 µg/mL
same,MIC90,[3],2 µg/mL
same,Activity,[4],15%
same,Activity,[5],15%
same,MIC,[6],0.06 µg/mL
same,Activity,[7],15%
same,Activity,[8],89%
same,MIC50,[9],> 128 µg/mL
same,MIC90,[9],> 128 µg/mL
same,Activity,[10],72%
same,Activity,[11],15%
same,Activity,[12],89%
same,Activity,[13],89%
same,MIC50,[14],4 µg/mL
same,MIC90,[14],64 µg/mL
same,Activity,[15],86%
same,MIC50,[16],4 µg/mL
same,MIC90,[16],64 µg/mL
same,MIC,[17],8 µg/mL
same,MIC50,[17],8 µg/mL
same,MIC90,[17],128 µg/mL
same,MIC50,[18],4 µg/mL
same,MIC90,[18],64 µg/mL
same,Activity,[19],85%
same,Activity,[20],86%
same,MIC50,[21],4 µg/mL
same,MIC90,[21],64 µg/mL
same,Activity,[22],100%
same,Activity,[23],17%
same,Activity,[24],86%
same,Activity,[25],62%
same,MIC,[26],0.06 µg/mL
same,MIC50,[27],1 µg/mL
same,MIC90,[27],2 µg/mL
same,Activity,[28],85%
same,Activity,[29],85%
same,Activity,[30],89%
same,Activity,[31],83%
same,Activity,[32],72%
same,Activity,[33],0%
same,Activity,[34],85%
same,MIC50,[35],4 µg/mL
same,MIC90,[35],64 µg/mL
same,Activity,[36],85%
same,Activity,[37],15%
same,MIC50,[38],2 µg/mL
same,MIC90,[38],16 µg/mL
same,MIC50,[39],0.25 µg/mL
same,MIC90,[39],1 µg/mL
same,Activity,[40],0%
same,Activity,[41],71%
same,Activity,[42],17%
same,Activity,[43],85%
same,MIC50,[44],4 µg/mL
same,MIC90,[44],64 µg/mL
same,MIC,[45],0.06 µg/mL
same,Activity,[46],15%
same,MIC50,[47],4 µg/mL
same,MIC90,[47],64 µg/mL
same,MIC50,[48],> 128 µg/mL
same,MIC90,[48],> 128 µg/mL
